Results taken from ChEMBL document CHEMBL1122807, “2-Substituted thiazolidine-4(R)-carboxylic acids as prodrugs of L-cysteine. Protection of mice against acetaminophen hepatotoxicity” (1984).

Tests used:
[1] = tested on: Mus musculus; test: Compound was evaluated for its protective activity against acetaminophen (750 mg ([…]) /kg) toxicity, given intraperitoneally in mice and the number of animals with liver necrosis was determined
[2] = tested on: Mus musculus; test: Compound was evaluated for its protective activity against acetaminophen (750 mg ([…]) /kg) toxicity, given intraperitoneally in mice and the number of animals with liver necrosis was determined after 3h; format: functional
Outline: (§1)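 Overnight-fasted (16 h) Swiss-Webster mice received acetaminophen 750 mg/kg ip, then test agent 2.45 mmol/kg ip 0.5 h later. Agents were made at 15 mg/mL in sterile 0.1 N NaHCO3 (one in sterile water), pH 6.5–7.5, and used within 1 h. Liver sections from the first 18 animals per agent were coded and graded 0 to 4+ blind. Results pooled from ≥3 replicate experiments.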

[3] = tested on: Mus musculus; test: Compound was evaluated for its protective activity against acetaminophen (750 mg ([…]) /kg) toxicity, given intraperitoneally in mice and the number of animals with liver necrosis was determined after 0h; format: functional
[4] = tested on: Mus musculus; test: Compound was evaluated for its protective activity against acetaminophen (750 mg ([…]) /kg) toxicity, given intraperitoneally in mice and the survival of the mice was determined at 48 h; 23/26; format: functional
Outline: (§2)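 Swiss-Webster mice were fasted overnight (16 h) before use. Test compound, made up as a 15 mg/mL solution in sterile 0.1 N NaHCO3 (pH 6.5–7.5) and used within 1 h of preparation, was given at 2.45 mmol/kg ip 0.5 h after acetaminophen ip. Survivors were counted at 48 h. Counts are cumulative over at least three replicate experiments run at different times.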

[5] = tested on: Mus musculus; test: Compound was evaluated for its protective activity against acetaminophen (750 mg ([…]) /kg) toxicity, given intraperitoneally in mice and the number of animals with liver necrosis was determined after 2 hr; format: functional
Outline: as §1

[6] = tested on: Mus musculus; test: Compound was evaluated for its protective activity against acetaminophen (750 mg ([…]) /kg), given intraperitoneally) in mice and the number of animals with liver necrosis was determined after 3h; format: functional
Outline: as §1

[7] = tested on: Mus musculus; test: Compound was evaluated for its protective activity against acetaminophen (750 mg ([…]) /kg) toxicity, given intraperitoneally in mice and the survival of the mice was determined at 48 h; 0/18; format: functional
Outline: as §2

[8] = tested on: Mus musculus; test: Compound was evaluated for its protective activity against acetaminophen (750 mg ([…]) /kg) toxicity, given intraperitoneally in mice and the number of animals with liver necrosis was determined after 1 hr; format: functional
[9] = tested on: Mus musculus; test: Compound was evaluated for its protective activity against acetaminophen (750 mg ([…]) /kg) toxicity, given intraperitoneally in mice and the survival of the mice was determined at 48 h; 13/24; format: functional
Outline: as §2

[10] = tested on: Mus musculus; test: Compound was evaluated for its protective activity against acetaminophen (750 mg ([…]) /kg) toxicity, given intraperitoneally in mice and the survival of the mice was determined at 48 h; 24/24; format: functional
Outline: as §2

[11] = tested on: Mus musculus; test: Compound was evaluated for its protective activity against acetaminophen (750 mg ([…]) /kg) toxicity, given intraperitoneally in mice and the survival of the mice was determined at 48 h; 19/24; format: functional
Outline: as §2

[12] = tested on: Mus musculus; test: Compound was evaluated for its protective activity against acetaminophen (750 mg ([…]) /kg) toxicity, given intraperitoneally in mice and the survival of the mice was determined at 48 h; 30/30; format: functional
Outline: as §2

[13] = organism: Mus musculus; test: Compound was evaluated for the excretion of 14CO2 (carbon dioxide) in expired air of mice and the activity was determined as percent of dose excreted as 14CO2 at following time intervals - 16-24h; format: functional
Outline: (§3)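 Mice were dosed with thiazolidine carrying 14C at ring C-2 and the methyl carbon. Expired 14CO2 was trapped, and the trap was changed at 4, 8, 12, 16 and 24 h. Aliquots were counted by liquid scintillation against an aqueous Na2 14CO3 standard and expressed as percent of dose. The experiment was repeated in a second mouse (24 g, 2.57 mmol/kg).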

[14] = organism: Mus musculus; test: Compound was evaluated for the excretion of 14CO2 (carbon dioxide) in expired air of mice and the activity was determined as percent of dose excreted as 14CO2 at following time intervals - 4-8h; format: functional
Outline: as §3

[15] = organism: Mus musculus; test: Compound was evaluated for the excretion of 14CO2 (carbon dioxide) in expired air of mice and the activity was determined as percent of dose excreted as 14CO2 at following time intervals - 8-12h; format: functional
Outline: as §3

[16] = tested on: Mus musculus; test: Compound was evaluated for its protective activity against acetaminophen (750 mg ([…]) /kg) toxicity, given intraperitoneally in mice and the survival of the mice was determined at 48 h; 28/30; format: functional
[17] = organism: Mus musculus; test: Compound was evaluated for the excretion of 14CO2 (carbon dioxide) in expired air of mice and the activity was determined as percent of dose excreted as 14CO2 at following time intervals - 12-16 h; format: functional
Outline: as §3

[18] = organism: Mus musculus; test: Compound was evaluated for the excretion of 14CO2 (carbon dioxide) in expired air of mice and the activity was determined as percent of dose excreted as 14CO2 at following time intervals - 0-4 hr; format: functional
Outline: as §3

[19] = tested on: Mus musculus; test: Compound was evaluated for its protective activity against acetaminophen (750 mg ([…]) /kg) toxicity, given intraperitoneally in mice and the survival of the mice was determined at 48 h; 17/17; format: functional

SMILES | No. of animals with liver necrosis [1] | No. of animals with liver necrosis [2] | No. of animals with liver necrosis [3] | No. of animals with liver necrosis [5] | No. of animals with liver necrosis [8] | other results
O=C(O)[C@@H]1CSC(c2ccccc2)N1 (some centres undefined) | 2 | 6 | 7 | 3 | – | Survival [4]: 23
CC1N[C@@H](C(=O)O)CS1 (some centres undefined) | 17 | – | – | – | – | No. of animals with liver necrosis [6]: 1; Survival [7]: 0
O=C(O)[C@@H]1CSC(c2ccncc2)N1 (some centres undefined) | 6 | 5 | 2 | 1 | 4 | Survival [9]: 13
CCCCCC1N[C@H](C(=O)O)CS1 (some centres undefined) | – | – | 16 | – | 2 | Survival [10]: 24
CCC1N[C@H](C(=O)O)CS1 (some centres undefined) | 6 | 3 | 3 | 3 | 3 | Survival [11]: 19
CCCC1N[C@H](C(=O)O)CS1 (some centres undefined) | 2 | – | 9 | 1 | 6 | Survival [12]: 30
CC1N[C@H](C(=O)O)CS1 (some centres undefined) | 1 | – | 17 | – | – | Of dose excreted [13]: 3.7%; Of dose excreted [14]: 7%; Of dose excreted [15]: 4.3%; Survival [16]: 28; Of dose excreted [17]: 2.9%; Of dose excreted [18]: 61.9%
CC(=O)N[C@@H](CS)C(=O)O [ACETYLCYSTEINE] | – | – | 15 | – | 2 | Survival [19]: 17
